Results published in ChEMBL document CHEMBL1123619, “Isothiourea derivatives of 6-phenyl-2,3,5,6-tetrahydroimidazo[2,1-b]thiazole with broad-spectrum anthelmintic activity” (J Med Chem, 1987).
The source made the active and inactive calls. The calls are words filed in the database; no cut-off is given here.

Columns and labels:
Ovis aries [1] = assay: Anthelmintic activity against adult liver fluke (Fasciola hepatica) in sheep, after peroral administration of 30 mg/kg was determined; I means no effect on sheep fecal fluke egg output; assay type: functional, organism-based; parameters: dose 30 mg/kg; details: at 30 mg/kg
Summary of the method: (§1)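 Sheep dosed with a single oral dose. Fecal fluke egg output monitored after treatment. Animals necropsied only if the fecal egg count fell. Postmortem Fasciola hepatica burdens compared with untreated control sheep (mean of 10 controls). Single animals per test unless otherwise indicated, with group size given in parentheses. I denotes no effect on fecal fluke egg output.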

[2] = system: Heligmosomoides polygyrus; assay: Nematocidal activity against Nematospiroides dubius induced necropsy in mouse, oral administration 200 mg/kg; assay type: functional
Summary of the method: (§2)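 Seven-week-old female LACA mice infected orally with 100 N. dubius L3 larvae; single gavage dose given at day 10 of infection, groups of four mice; necropsy 4 days later; percent activity from worm burdens of treated versus untreated groups.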

Fasciola hepatica = assay: Anthelmintic activity against adult liver fluke (Fasciola hepatica) in sheep following 30 mg/kg p.o.; assay type: functional; details: route oral; summary of the method: as §1
Ovis aries [3] = assay: Anthelmintic activity against adult liver fluke (Fasciola hepatica) in sheep, after peroral administration of 20 mg/kg was determined; I means no effect on sheep fecal fluke egg output; assay type: functional, organism-based; parameters: dose 20 mg/kg; details: at 20 mg/kg; summary of the method: as §1
Mus musculus [4] = assay: Nematocidal activity against Nematospiroides dubius induced necropsy in mouse, after oral administration of 50 mg/kg of the compound; assay type: functional; summary of the method: as §2
Ovis aries [5] = assay: Anthelmintic activity against adult liver fluke (Fasciola hepatica) in 2 sheep, after peroral administration of 30 mg/kg was determined.; assay type: functional; details: route oral; summary of the method: as §1
Mus musculus [6] = assay: Nematocidal activity against Nematospiroides dubius induced necropsy in mouse, after oral administration of 100 mg/kg of the compound; assay type: functional; summary of the method: as §2
Ovis aries [7] = assay: Anthelmintic activity against adult liver fluke (Fasciola hepatica) in sheep, after peroral administration of 15 mg/kg was determined; assay type: functional; details: route oral; summary of the method: as §1
Mus musculus [8] = assay: Nematocidal activity against Nematospiroides dubius induced necropsy in mouse, after oral administration of 100 mg/kg; assay type: functional; summary of the method: as §2
Ovis aries [9] = assay: Anthelmintic activity against adult liver fluke (Fasciola hepatica) in sheep, after peroral administration of 30 mg/kg; I means no effect on sheep fecal fluke egg output; assay type: functional, organism-based; parameters: dose 30 mg/kg; details: at 30 mg/kg; summary of the method: as §1
Ovis aries [10] = assay: Anthelmintic activity against adult liver fluke (Fasciola hepatica) in sheep, after peroral administration of 20 mg/kg was determined; assay type: functional; details: route oral; summary of the method: as §1
Ovis aries [11] = assay: Anthelmintic activity against adult liver fluke (Fasciola hepatica) in sheep, after peroral administration of 30 mg/kg was determined. Value in parentheses indicate number of animals used; assay type: functional; details: route oral; summary of the method: as §1
Ovis aries [12] = assay: Anthelmintic activity against adult liver fluke (Fasciola hepatica) in 3 sheep, after peroral administration of 30 mg/kg was determined. Value in parentheses indicate number of animals used; assay type: functional; details: route oral; summary of the method: as §1
Mus musculus [13] = assay: Nematocidal activity against Nematospiroides dubius induced necropsy in mouse, after oral administration of 12.5 mg/kg of the compound; assay type: functional
Summary of the method: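 Female LACA mice (7 weeks) infected orally with 100 N. dubius L3 larvae; single oral dose as solution in PEG 400 on infection day 10, four mice per group; necropsied 4 days later; percent activity by comparing treated and untreated worm burdens.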

Ovis aries [14] = assay: Anthelmintic activity against adult liver fluke (Fasciola hepatica) in sheep, after peroral administration of 5 mg/kg was determined; assay type: functional; details: route oral; summary of the method: as §1
Ovis aries [15] = assay: Anthelmintic activity against adult liver fluke (Fasciola hepatica) in sheep, after peroral administration of 7.5 mg/kg was determined; assay type: functional; details: route oral; summary of the method: as §1
Mus musculus [16] = assay: Nematocidal activity against Nematospiroides dubius induced necropsy in mouse, after oral administration of 25 mg/kg of the compound; assay type: functional; summary of the method: as §2
Ovis aries [17] = assay: Anthelmintic activity against adult liver fluke (Fasciola hepatica) in sheep, after peroral administration of 10 mg/kg was determined; assay type: functional; details: route oral; summary of the method: as §1
Mus musculus [18] = assay: Nematocidal against Nematospiroides dubius in mouse was determined at 1 mg/kg peroral dose of compound; assay type: functional; details: route oral; summary of the method: as §2
Ovis aries [19] = assay: Toxic activity expressed as the percentage against liver fluke in the sheep at 30 mg/kg peroral administration of dose; lethal; assay type: ADME, organism-based; parameters: dose 30 mg/kg, route oral; details: in vivo, po
Ovis aries [20] = assay: Toxic activity expressed as the percentage against liver fluke in the sheep at 15 mg/kg peroral administration of dose; assay type: ADME, organism-based; parameters: dose 15 mg/kg, route oral; details: in vivo, po
Summary of the method: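 Fasciola hepatica in sheep, controlled test; animals necropsied only when fecal egg count fell; postmortem fluke burdens compared with untreated control sheep (10 controls).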

Mus musculus [21] = assay: Nematocidal against Nematospiroides dubius in mouse was determined at 5 mg/kg peroral dose of compound; assay type: functional; details: route oral; summary of the method: as §2
Mus musculus [22] = assay: Nematocidal against Nematospiroides dubius in mouse was determined at 50 mg/kg peroral dose of compound; all animals died at this dose; assay type: functional, organism-based; parameters: dose 50 mg/kg; summary of the method: as §2
Mus musculus [23] = assay: Nematocidal against Nematospiroides dubius in mouse was determined at 0.5 mg/kg peroral dose of compound; assay type: functional; details: route oral; summary of the method: as §2
Ovis aries [24] = assay: Anthelmintic activity against adult fecal fluke egg output in sheep, after peroral administration of 30 mg/kg; I means no effect on sheep fecal fluke egg output; assay type: functional, organism-based; parameters: dose 30 mg/kg; details: at 30 mg/kg; summary of the method: as §1
Ovis aries [25] = assay: Anthelmintic activity against adult liver fluke (Fasciola hepatica) in 2 sheep, after peroral administration of 30 mg/kg was determined. Value in parentheses indicate number of animals used; assay type: functional; details: route oral; summary of the method: as §1
Ovis aries [26] = assay: Anthelmintic activity against adult liver fluke (Fasciola hepatica) in sheep, after peroral administration of 20 mg/kg; I means no effect on sheep fecal fluke egg output; assay type: functional, organism-based; parameters: dose 20 mg/kg; details: at 20 mg/kg; summary of the method: as §1

Structure (SMILES) | Reduction [2] | Activity (Fasciola hepatica) | Reduction (Mus musculus [8]) | other results
CCCCS/C(=N\c1cccc(C2CN3CCSC3=N2)c1)Nc1ccccc1 (stereo not given) | 0% | – | – | Activity (Ovis aries [1]): inactive
CCOC(=O)c1ccc(N/C(=N/c2cccc(C3CN4CCSC4=N3)c2)SC)cc1 (stereo not given) | 74% | 97% | – | Activity (Ovis aries [3]): inactive
CS/C(=N\c1cccc(C2CN3CCSC3=N2)c1)Nc1ccccc1 (stereo not given) | 99% | – | – | Activity (Mus musculus [4]): 0%; Activity (Ovis aries [5]): 94%; Activity (Mus musculus [6]): 38%
CS/C(=N\c1cccc(C2CN3CCSC3=N2)c1)Nc1ccc(C(C)=O)cc1 (stereo not given) | 100% | 100% | 93% | Activity (Ovis aries [7]): 100%
CCCCCCCCS/C(=N\c1cccc(C2CN3CCSC3=N2)c1)Nc1ccccc1 (stereo not given) | 0% | – | – | Activity (Ovis aries [1]): inactive
CS/C(=N\c1cccc(C2CN3CCSC3=N2)c1)Nc1ccccc1Cl (stereo not given) | 23% | – | – | Activity (Ovis aries [9]): inactive
c1ccc(CS/C(=N\c2cccc(C3CN4CCSC4=N3)c2)Nc2ccccc2)cc1 (stereo not given) | 0% | – | – | Activity (Ovis aries [1]): inactive
CS/C(=N\c1cccc(C2CN3CCSC3=N2)c1)Nc1cccc(Br)c1 (stereo not given) | 79% | 100% | 56% | Activity (Ovis aries [7]): 77%; Activity (Ovis aries [10]): 100%
CS/C(=N\c1cccc(C2CN3CCSC3=N2)c1)Nc1ccc([N+](=O)[O-])cc1 (stereo not given) | 100% | – | 100% | Reduction (Mus musculus [4]): 95%; Activity (Ovis aries [11]): 94%; Activity (Ovis aries [10]): 85%
CS/C(=N\c1cccc(C2CN3CCSC3=N2)c1)Nc1ccc([S+](C)[O-])cc1 (stereo not given) | 97% | 100% | 33% | Activity (Ovis aries [7]): 14%; Activity (Ovis aries [10]): 66%
CS/C(=N\c1cccc(C2CN3CCSC3=N2)c1)Nc1ccccc1C#N (stereo not given) | 0% | – | – | Activity (Ovis aries [1]): inactive
CS/C(=N\c1cccc(C2CN3CCSC3=N2)c1)Nc1ccc(F)cc1 (stereo not given) | 100% | 60% | 0% | –
CS/C(=N\c1cccc(C2CN3CCSC3=N2)c1)Nc1ccc(C)cc1 (stereo not given) | 0% | 91% | – | –
CS/C(=N\c1cccc(C2CN3CCSC3=N2)c1)Nc1cccc(C#N)c1 (stereo not given) | 100% | – | 54% | Activity (Ovis aries [7]): 63%; Activity (Ovis aries [12]): 100%; Activity (Ovis aries [10]): 100%
CS/C(=N\c1cccc(C2CN3CCSC3=N2)c1)Nc1ccc(S(C)(=O)=O)cc1 (stereo not given) | 100% | – | 94% | Reduction (Mus musculus [4]): 41%; Activity (Ovis aries [7]): 74%; Activity (Ovis aries [5]): 100%; Activity (Ovis aries [10]): 89%
COc1ccc(N/C(=N/c2cccc(C3CN4CCSC4=N3)c2)SC)cc1 (stereo not given) | 0% | – | – | Activity (Ovis aries [9]): inactive
CS/C(=N\c1cccc([C@H]2CN3CCSC3=N2)c1)Nc1ccc(C#N)cc1 | 100% | – | 100% | Reduction (Mus musculus [13]): 66%; Reduction (Mus musculus [4]): 100%; Activity (Ovis aries [14]): 85%; Activity (Ovis aries [15]): 91%; Reduction (Mus musculus [16]): 99.9%; Activity (Ovis aries [17]): 100%

Structure (SMILES) | Reduction [2] | Activity (Fasciola hepatica) | Reduction (Mus musculus [8]) | other results
Nc1cccc(C2CN3CCSC3=N2)c1 (stereo not given) | – | – | – | Reduction (Mus musculus [18]): 99%; Activity (Ovis aries [19]): lethal; Activity (Ovis aries [20]): 0%; Reduction (Mus musculus [21]): 100%; Reduction (Mus musculus [22]): all animals died at this dose; Reduction (Mus musculus [23]): 43%
CCCS/C(=N\c1cccc(C2CN3CCSC3=N2)c1)Nc1ccccc1 (stereo not given) | 64% | – | – | Activity (Ovis aries [24]): inactive
CS/C(=N\c1cccc(C2CN3CCSC3=N2)c1)Nc1ccc(Cl)c(Cl)c1 (stereo not given) | 0% | 63% | 0% | –
CS/C(=N\c1cccc(C2CN3CCSC3=N2)c1)Nc1cccc([N+](=O)[O-])c1 (stereo not given) | 95% | 91% | 95% | Activity (Ovis aries [7]): 100%
CS/C(=N\c1ccccc1)N(C)c1cccc(C2CN3CCSC3=N2)c1 (stereo not given) | 0% | – | – | Activity (Ovis aries [1]): inactive
CS/C(=N\c1cccc(C2CN3CCSC3=N2)c1)Nc1cccc(F)c1 (stereo not given) | 100% | 66% | 100% | Reduction (Mus musculus [4]): 64%
CS/C(=N\c1cccc(C2CN3CCSC3=N2)c1)Nc1ccc(Br)cc1 (stereo not given) | 73% | 94% | 0% | Activity (Ovis aries [10]): 100%
CS/C(=N\c1cccc(C2CN3CCSC3=N2)c1)Nc1ccc(C)c(C)c1 (stereo not given) | 0% | 85% | – | –
CS/C(=N\c1cccc(C2CN3CCSC3=N2)c1)Nc1ccc(SC)cc1 (stereo not given) | 95% | – | 30% | Activity (Ovis aries [25]): 100%; Activity (Ovis aries [7]): 71%; Activity (Ovis aries [10]): 80%
CS/C(=N\c1cccc(C2CN3CCSC3=N2)c1)Nc1ccc(C(F)(F)F)cc1 (stereo not given) | 74% | 100% | – | Activity (Ovis aries [7]): 100%
CS/C(=N\c1cccc(C2CN3CCSC3=N2)c1)Nc1ccc(Cl)cc1 (stereo not given) | 88% | 100% | 0% | –
c1ccc(C2CN3CCSC3=N2)cc1 (stereo not given) [TETRAMISOLE] | – | – | – | Reduction (Mus musculus [18]): 43%; Reduction (Mus musculus [21]): 57%
CCCCCCN/C(=N/c1cccc(C2CN3CCSC3=N2)c1)SC (stereo not given) | 52% | – | – | Activity (Ovis aries [9]): inactive
CCS/C(=N\c1cccc(C2CN3CCSC3=N2)c1)Nc1ccccc1 (stereo not given) | 92% | 97% | – | Activity (Ovis aries [26]): inactive
CS/C(=N\c1cccc(C2CN3CCSC3=N2)c1)NC1CCCCC1 (stereo not given) | 15% | – | – | Activity (Ovis aries [9]): inactive
CC(C)S/C(=N\c1cccc(C2CN3CCSC3=N2)c1)Nc1ccccc1 (stereo not given) | 0% | – | – | Activity (Ovis aries [1]): inactive
CS/C(=N\c1cccc(C2CN3CCSC3=N2)c1)Nc1cccc(Cl)c1 (stereo not given) | 99% | 91% | 87% | Activity (Ovis aries [26]): inactive
